Reference: ChEMBL document CHEMBL1629539, “Configuration of the 5'-methyl group modulates the biophysical and biological properties of locked nucleic acid (LNA) oligonucleotides” (J Med Chem, 2010)
Calls of active or inactive are those of the source. No cut-off for these calls is given here.

Experiments:
[1] = system: Mus musculus; experiment: Reduction in PTEN mRNA expression in BALB/c mouse liver at 12 mg/kg, ip administered as single dose measured 72 hrs post dose; format: functional
Method in brief: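 Single ip injection at 12 or 60 mg/kg of phosphorothioate gapmer (14-base deoxy gap, two modified nucleotides per wing) against PTEN in Balb-c mice, n = 4/group. After sacrifice, liver PTEN mRNA reported as % down-regulation versus saline controls, and plasma ALT (IU/L) measured as the liver toxicity read-out.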

[2] = system: snake venom phosphodiesterase; experiment: Chemical stability in presence of snake venom phosphodiesterase assessed as half life; format: physicochemical

Row | SMILES | inhibition [1] | half-life [2] [h]
1 | Cc1cn([C@@H]2O[C@@]3(COP(O)(=S)O[C@H]4[C@H]5OC[C@]4(COP(O)(=S)O[C@H]4[C@H]6OC[C@]4(COP(O)(=S)O[C@H]4[C@H]7OC[C@]4(COP(O)(=S)O[C@H]4[C@H]8OC[C@]4(COP(O)(=S)O[C@H]4[C@H]9OC[C@]4(COP(O)(=S)O[C@H]4[C@H]%10OC[C@]4(COP(O)(=S)O[C@H]4[C@H]%11OC[C@]4(COP(O)(=S)O[C@H]4[C@H]%12OC[C@]4(COP(O)(=S)O[C@H]4[C@H]%13OC[C@]4([C@H](C)O)O[C@H]%13n4ccc(N)nc4=O)O[C@H]%12n4ccc(=O)[nH]c4=O)O[C@H]%11n4cnc%11c(=O)[nH]c(N)nc%114)O[C@H]%10n4ccc(N)nc4=O)O[C@H]9n4cc(C)c(=O)[nH]c4=O)O[C@H]8n4cnc8ncnc(N)c84)O[C@H]7[n+]4c[nH]c7nc(N)[nH]c(=O)c74)O[C@H]6n4ccc(N)nc4=O)O[C@H]5n4ccc(N)nc4=O)CO[C@@H]2[C@@H]3OP(O)(=S)OC[C@@]23CO[C@@H]([C@H](n4ccc(N)nc4=O)O2)[C@@H]3OP(O)(=S)OC[C@@]23CO[C@@H]([C@H](n4cc(C)c(=O)[nH]c4=O)O2)[C@@H]3OP(O)(=S)OC[C@@]23CO[C@@H]([C@H]([n+]4c[nH]c5nc(N)[nH]c(=O)c54)O2)[C@@H]3OP(O)(=S)OC[C@@]23CO[C@@H]([C@H]([n+]4c[nH]c5nc(N)[nH]c(=O)c54)O2)[C@@H]3OP(O)(=S)OC[C@@]23CO[C@@H]([C@H](n4cnc5ncnc(N)c54)O2)[C@@H]3OP(O)(=S)OC[C@@]23CO[C@@H]([C@H](n4cc(C)c(=O)[nH]c4=O)O2)[C@@H]3OP(O)(=S)OC[C@@]23CO[C@@H]([C@H](n4ccc(=O)[nH]c4=O)O2)[C@@H]3OP(O)(=S)OC[C@@]23CO[C@@H]([C@H](n4ccc(=O)[nH]c4=O)O2)[C@@H]3O)c(=O)[nH]c1=O (some centres undefined) | Active | –
2 | Cc1cn([C@H]2CC(OP(=O)(O)OC[C@H]3O[C@@H](n4cc(C)c(=O)[nH]c4=O)C[C@@H]3OP(=O)(O)OC[C@H]3O[C@@H](n4cc(C)c(=O)[nH]c4=O)C[C@@H]3OP(=O)(O)OC[C@H]3O[C@@H](n4cc(C)c(=O)[nH]c4=O)C[C@@H]3OP(=O)(O)OC[C@H]3O[C@@H](n4cc(C)c(=O)[nH]c4=O)C[C@@H]3OP(=O)(O)OC[C@H]3O[C@@H](n4cc(C)c(=O)[nH]c4=O)C[C@@H]3OP(=O)(O)OC[C@H]3O[C@@H](n4cc(C)c(=O)[nH]c4=O)C[C@@H]3OP(=O)(O)OC[C@H]3O[C@@H](n4cc(C)c(=O)[nH]c4=O)C[C@@H]3OP(=O)(O)OC[C@H]3O[C@@H](n4cc(C)c(=O)[nH]c4=O)C[C@@H]3OP(=O)(O)OC[C@H]3O[C@@H](n4cc(C)c(=O)[nH]c4=O)C[C@@H]3OP(=O)(O)OC[C@@]34CO[C@@H]([C@H](n5ccc(=O)[nH]c5=O)O3)[C@@H]4OP(=O)(O)OC[C@@]34CO[C@@H]([C@H](n5ccc(=O)[nH]c5=O)O3)[C@@H]4O)[C@@H](CO)O2)c(=O)[nH]c1=O (some centres undefined) | – | 0.0433
3 | Cc1cn([C@H]2C[C@H](OP(=O)(O)OC[C@H]3O[C@@H](n4cc(C)c(=O)[nH]c4=O)C[C@@H]3OP(=O)(O)OC[C@H]3O[C@@H](n4cc(C)c(=O)[nH]c4=O)C[C@@H]3OP(=O)(O)OC[C@H]3O[C@@H](n4cc(C)c(=O)[nH]c4=O)C[C@@H]3OP(=O)(O)OC[C@H]3O[C@@H](n4cc(C)c(=O)[nH]c4=O)C[C@@H]3OP(=O)(O)OC[C@H]3O[C@@H](n4cc(C)c(=O)[nH]c4=O)C[C@@H]3OP(=O)(O)OC[C@H]3O[C@@H](n4cc(C)c(=O)[nH]c4=O)C[C@@H]3OP(=O)(O)OC[C@H]3O[C@@H](n4cc(C)c(=O)[nH]c4=O)C[C@@H]3OP(=O)(O)OC[C@H]3O[C@@H](n4cc(C)c(=O)[nH]c4=O)C[C@@H]3OP(=O)(O)OC[C@H]3O[C@@H](n4cc(C)c(=O)[nH]c4=O)C[C@@H]3OP(=O)(O)OC[C@@]34CO[C@@H]([C@H](n5ccc(=O)[nH]c5=O)O3)[C@@H]4OP(=O)(O)O[C@H](C)[C@@]34CO[C@@H]([C@H](n5ccc(=O)[nH]c5=O)O3)[C@@H]4O)[C@@H](CO)O2)c(=O)[nH]c1=O | – | 3.5
4 | Cc1cn([C@H]2C[C@H](OP(=O)(O)OC[C@H]3O[C@@H](n4cc(C)c(=O)[nH]c4=O)C[C@@H]3OP(=O)(O)OC[C@H]3O[C@@H](n4cc(C)c(=O)[nH]c4=O)C[C@@H]3OP(=O)(O)OC[C@H]3O[C@@H](n4cc(C)c(=O)[nH]c4=O)C[C@@H]3OP(=O)(O)OC[C@H]3O[C@@H](n4cc(C)c(=O)[nH]c4=O)C[C@@H]3OP(=O)(O)OC[C@H]3O[C@@H](n4cc(C)c(=O)[nH]c4=O)C[C@@H]3OP(=O)(O)OC[C@H]3O[C@@H](n4cc(C)c(=O)[nH]c4=O)C[C@@H]3OP(=O)(O)OC[C@H]3O[C@@H](n4cc(C)c(=O)[nH]c4=O)C[C@@H]3OP(=O)(O)OC[C@H]3O[C@@H](n4cc(C)c(=O)[nH]c4=O)C[C@@H]3OP(=O)(O)OC[C@H]3O[C@@H](n4cc(C)c(=O)[nH]c4=O)C[C@@H]3OP(=O)(O)OC[C@@]34CO[C@@H]([C@H](n5ccc(=O)[nH]c5=O)O3)[C@@H]4OP(=O)(O)O[C@@H](C)[C@@]34CO[C@@H]([C@H](n5ccc(=O)[nH]c5=O)O3)[C@@H]4O)[C@@H](CO)O2)c(=O)[nH]c1=O | – | 8.1
